Laboratory results taken from ChEMBL document CHEMBL4808210, “Mapping Chromone-3-Phenylcarboxamide Pharmacophore: Quid Est Veritas?” (J Med Chem, 2021).
Activity calls are given as the source filed them. The calls are words filed in the database; no cut-off is given here.

Key:
[1] = target: T1, Amine oxidase [flavin-containing] B (Homo sapiens, UniProt P27338); assay: Inhibition of recombinant human MAO-B expressed in baculovirus infected BTI-TN- 5B1-4 insect cells using kynuramine as substrate preincubated for 10 mins in presence of substrate followed by enzyme addition and measured every minute for 30 mins by spectrophotometry analysis; assay type: cell-based
T1 sequence (P27338 whole entry): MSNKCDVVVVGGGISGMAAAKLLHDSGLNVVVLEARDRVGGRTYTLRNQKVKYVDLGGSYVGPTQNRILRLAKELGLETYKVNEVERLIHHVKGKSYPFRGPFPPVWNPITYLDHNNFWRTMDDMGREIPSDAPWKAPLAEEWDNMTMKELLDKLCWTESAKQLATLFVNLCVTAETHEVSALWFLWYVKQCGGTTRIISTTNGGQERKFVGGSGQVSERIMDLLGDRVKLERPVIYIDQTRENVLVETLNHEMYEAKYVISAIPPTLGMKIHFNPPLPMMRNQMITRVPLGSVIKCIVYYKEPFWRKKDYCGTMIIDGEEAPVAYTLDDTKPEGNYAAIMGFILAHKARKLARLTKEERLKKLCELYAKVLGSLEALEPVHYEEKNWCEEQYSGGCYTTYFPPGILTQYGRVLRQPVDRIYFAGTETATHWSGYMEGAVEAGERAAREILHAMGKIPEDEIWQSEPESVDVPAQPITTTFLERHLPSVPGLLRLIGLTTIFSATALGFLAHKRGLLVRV

MAO-A = target: T2, MAO-A (Homo sapiens, UniProt P21397); assay: Inhibition of recombinant human MAO-A expressed in baculovirus infected BTI-TN- 5B1-4 insect cells at 10 uM using kynuramine as substrate preincubated for 10 mins in presence of substrate followed by enzyme addition and measured every minute for 30 mins by spectrophotometry analysis relative to control; conditions: probe kynuramine, time 40 min
T2 sequence (P21397 whole entry): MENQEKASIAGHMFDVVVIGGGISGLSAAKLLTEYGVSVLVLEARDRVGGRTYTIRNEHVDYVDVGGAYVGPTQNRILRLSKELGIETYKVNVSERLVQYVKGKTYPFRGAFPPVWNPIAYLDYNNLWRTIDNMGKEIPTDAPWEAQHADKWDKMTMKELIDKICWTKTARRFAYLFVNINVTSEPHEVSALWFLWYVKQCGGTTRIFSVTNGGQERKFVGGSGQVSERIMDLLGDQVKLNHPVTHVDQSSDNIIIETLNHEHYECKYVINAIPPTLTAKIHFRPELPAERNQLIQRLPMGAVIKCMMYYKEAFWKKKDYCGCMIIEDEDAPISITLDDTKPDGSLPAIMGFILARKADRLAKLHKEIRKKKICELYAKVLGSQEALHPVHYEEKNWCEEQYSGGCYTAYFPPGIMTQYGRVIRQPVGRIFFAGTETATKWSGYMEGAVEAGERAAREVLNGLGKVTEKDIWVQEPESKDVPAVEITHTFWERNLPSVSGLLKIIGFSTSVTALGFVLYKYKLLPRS
Summary of the method: (§1)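 Recombinant hMAO-A and hMAO-B were assayed with kynuramine as substrate. Percent inhibition was taken at 10 μM, the highest concentration tested. Where the hMAO-A IC₅₀ was not reached, it was taken as 10 μM.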

Homo sapiens = species: Homo sapiens; assay: Selectivity index, ratio of IC50 for recombinant human MAO-A expressed in baculovirus infected BTI-TN- 5B1-4 insect cells to IC50 for recombinant human MAO-B expressed in baculovirus infected BTI-TN- 5B1-4 insect cells using kynuramine as substrate preincubated for 10 mins in presence of substrate followed by enzyme addition and measured every minute for 30 mins by spectrophotometry analysis; summary of the method: as §1
[2] = target: T1, Amine oxidase [flavin-containing] B; assay: Time dependent inhibition of recombinant human MAO-B expressed in baculovirus infected BTI-TN- 5B1-4 insect cells assessed as increase in enzyme activity at IC80 measured after 120 mins; conditions: bti-tn-5b1-4, 2 h
[3] = Solubility of the compound in phosphate buffer at > 10 uM; assay type: physicochemical
SH-SY5Y [4] = assay: Cytotoxicity against human SH-SY5Y cells assessed as reduction in cell viability at 10 uM measured after 24 hrs by MTT assay relative to control; assay type: cell-based
Summary of the method: (§2)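 Caco-2 cells, and SH-SY5Y cells first differentiated toward a dopaminergic-like phenotype, were treated for 24 h with compounds at 1 and 10 μM. Metabolic activity was read as MTT reduction to formazan, relative to untreated cells. Mean ± SEM of at least three independent experiments, each in triplicate.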

SH-SY5Y [5] = assay: Cytotoxicity against human SH-SY5Y cells assessed as effect on NR uptake at 1 to 10 uM measured after 24 hrs by neutral red uptake assay; assay type: cell-based; conditions: dose 1-10 µM
Summary of the method: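 Differentiated SH-SY5Y cells were exposed to compounds at 1 and 10 μM for 24 h. Lysosomal activity was read as neutral red dye uptake and compared with untreated cells. Mean ± SEM of at least three independent experiments run in triplicate.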

Caco-2 = assay: Cytotoxicity against human Caco-2 cells assessed as effect on cell viability at 1 to 10 uM measured after 24 hrs by MTT assay; assay type: cell-based; conditions: caco-2, 24 h, dose 1-10 µM; summary of the method: as §2
HUVEC [6] = assay: Cytotoxicity against HUVEC cells at 10 uM incubated for 24 to 48 hrs by Celltiter-Glo assay relative to control; assay type: cell-based; conditions: human, time 24-48 hrs
Summary of the method: (§3)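 Cells (HEK-293, HUVEC, MCF-7) exposed to test compounds at 10 μM for 24 h; cytotoxicity read in triplicate with a luminescence kit measuring intracellular ATP levels.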

HEK293 [7] = assay: Cytotoxicity against HEK293 cells at 10 uM incubated for 24 to 48 hrs by Celltiter-Glo assay relative to control; assay type: cell-based; conditions: human, hek293, 10 µM, time 24-48 hrs; summary of the method: as §3
MCF7 [8] = assay: Cytotoxicity against human MCF7 cells at 10 uM incubated for 24 to 48 hrs by Celltiter-Glo assay relative to control; assay type: cell-based; conditions: mcf7, 10 µM, time 24-48 hrs; summary of the method: as §3
HUVEC [9] = assay: Cytotoxicity against HUVEC cells incubated for 24 to 48 hrs by Celltiter-Glo assay; assay type: cell-based, Homo sapiens
HEK293 [10] = assay: Cytotoxicity against HEK293 cells incubated for 24 to 48 hrs by Celltiter-Glo assay; assay type: cell-based, Homo sapiens
MCF7 [11] = assay: Cytotoxicity against human MCF7 cells incubated for 24 to 48 hrs by Celltiter-Glo assay; assay type: cell-based
hERG = hERG (Homo sapiens, UniProt Q12809); assay: Inhibition of human ERG at 10 uM incubated for 2 hrs by fluorescence polarization assay relative to control
Sequence of hERG (Q12809 whole entry): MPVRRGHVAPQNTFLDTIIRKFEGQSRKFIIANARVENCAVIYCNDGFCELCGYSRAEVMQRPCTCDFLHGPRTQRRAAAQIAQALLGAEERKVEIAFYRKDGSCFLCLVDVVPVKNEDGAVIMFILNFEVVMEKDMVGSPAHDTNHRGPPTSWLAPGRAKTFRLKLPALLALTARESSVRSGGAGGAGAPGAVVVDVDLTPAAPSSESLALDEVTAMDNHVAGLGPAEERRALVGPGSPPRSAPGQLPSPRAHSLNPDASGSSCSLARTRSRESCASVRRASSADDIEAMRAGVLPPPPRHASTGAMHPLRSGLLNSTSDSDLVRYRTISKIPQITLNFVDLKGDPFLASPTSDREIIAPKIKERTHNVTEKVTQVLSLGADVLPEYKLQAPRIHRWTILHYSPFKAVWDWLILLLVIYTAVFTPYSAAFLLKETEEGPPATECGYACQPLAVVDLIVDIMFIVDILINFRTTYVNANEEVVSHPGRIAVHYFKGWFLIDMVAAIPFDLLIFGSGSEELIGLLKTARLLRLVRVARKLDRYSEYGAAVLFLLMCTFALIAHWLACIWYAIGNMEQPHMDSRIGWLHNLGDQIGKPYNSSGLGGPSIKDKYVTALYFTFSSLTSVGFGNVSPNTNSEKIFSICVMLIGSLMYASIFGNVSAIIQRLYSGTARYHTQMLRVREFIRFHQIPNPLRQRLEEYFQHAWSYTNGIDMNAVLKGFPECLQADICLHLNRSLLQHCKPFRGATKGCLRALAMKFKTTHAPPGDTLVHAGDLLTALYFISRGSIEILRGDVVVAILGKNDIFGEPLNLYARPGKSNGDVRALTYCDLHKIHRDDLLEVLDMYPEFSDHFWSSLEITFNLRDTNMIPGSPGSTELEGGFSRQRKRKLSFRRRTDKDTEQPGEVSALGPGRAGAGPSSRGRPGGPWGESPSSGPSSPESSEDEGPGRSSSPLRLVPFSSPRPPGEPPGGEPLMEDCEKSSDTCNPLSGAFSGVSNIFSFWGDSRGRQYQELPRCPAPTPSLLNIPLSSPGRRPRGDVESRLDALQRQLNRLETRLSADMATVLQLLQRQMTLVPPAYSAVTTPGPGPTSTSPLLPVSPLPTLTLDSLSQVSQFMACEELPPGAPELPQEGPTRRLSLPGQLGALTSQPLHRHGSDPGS
Summary of the method: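 hERG binding was measured by fluorescence polarization, using a homogenized membrane preparation containing hERG plus a fluorescent tracer. A drop in FP signal from tracer displacement was read as inhibition. Compounds were tested at 10 μM.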

[12] = target: ATP-dependent translocase ABCB1 (Homo sapiens, UniProt P08183); assay: Modulation of P-gp-mediated Rhodamine-123 efflux in human Caco-2 cells assessed as Rhodamine-123 accumulation at 10 uM pretreated for 30 mins in presence or absence of Zos followed by Rho-123 addition and measured after 90 mins by fluorescence spectroscopy; assay type: cell-based; conditions: caco-2, 2 h, time 120 min
Sequence of ATP-dependent translocase ABCB1 (P08183 whole entry): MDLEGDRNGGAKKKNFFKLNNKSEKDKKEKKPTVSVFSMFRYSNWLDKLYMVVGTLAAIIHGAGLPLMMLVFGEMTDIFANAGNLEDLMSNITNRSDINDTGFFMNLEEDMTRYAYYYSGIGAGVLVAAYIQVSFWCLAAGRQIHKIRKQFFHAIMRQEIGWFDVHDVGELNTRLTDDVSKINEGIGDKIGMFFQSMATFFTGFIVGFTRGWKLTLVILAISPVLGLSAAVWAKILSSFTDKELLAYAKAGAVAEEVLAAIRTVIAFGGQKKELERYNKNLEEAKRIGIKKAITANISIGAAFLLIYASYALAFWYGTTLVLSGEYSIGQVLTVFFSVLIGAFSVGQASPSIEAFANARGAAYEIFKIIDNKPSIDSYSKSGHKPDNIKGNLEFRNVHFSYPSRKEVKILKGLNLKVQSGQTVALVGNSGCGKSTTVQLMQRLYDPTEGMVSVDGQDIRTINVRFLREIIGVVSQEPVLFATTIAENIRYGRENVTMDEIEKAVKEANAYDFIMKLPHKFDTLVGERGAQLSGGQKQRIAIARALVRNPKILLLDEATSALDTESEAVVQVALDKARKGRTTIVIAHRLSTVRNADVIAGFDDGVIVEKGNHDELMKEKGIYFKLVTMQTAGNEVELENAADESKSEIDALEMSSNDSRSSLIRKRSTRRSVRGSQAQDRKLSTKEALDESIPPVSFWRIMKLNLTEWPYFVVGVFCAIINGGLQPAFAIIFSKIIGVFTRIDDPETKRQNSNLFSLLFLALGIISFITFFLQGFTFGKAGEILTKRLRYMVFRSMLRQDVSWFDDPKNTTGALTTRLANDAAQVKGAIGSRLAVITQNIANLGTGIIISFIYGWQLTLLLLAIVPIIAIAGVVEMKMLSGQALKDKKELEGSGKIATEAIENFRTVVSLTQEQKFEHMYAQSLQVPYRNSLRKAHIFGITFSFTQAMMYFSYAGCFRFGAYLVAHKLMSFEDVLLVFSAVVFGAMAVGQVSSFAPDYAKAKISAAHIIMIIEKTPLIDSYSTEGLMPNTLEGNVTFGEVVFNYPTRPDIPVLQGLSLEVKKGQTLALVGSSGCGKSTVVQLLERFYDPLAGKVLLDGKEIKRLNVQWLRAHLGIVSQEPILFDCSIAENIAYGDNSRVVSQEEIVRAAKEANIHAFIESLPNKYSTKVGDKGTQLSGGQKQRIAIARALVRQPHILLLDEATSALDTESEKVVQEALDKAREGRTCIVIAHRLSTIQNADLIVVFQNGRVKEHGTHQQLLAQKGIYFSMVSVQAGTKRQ
Summary of the method: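 Caco-2 cells were exposed to compounds at 10 μM during incubation with the P-gp substrate rhodamine 123 (5 μM). Zosuquidar served as the specific P-gp inhibitor. Cellular rhodamine 123 was read by fluorescence spectroscopy. Mean ± SEM of at least three independent experiments in triplicate.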

SH-SY5Y [13] = assay: Protection against iron(III)-induced damage in human SH-SY5Y cells assessed as increase in lysosomal activity at 1 to 10 uM pretreated for 30 mins followed by iron(III) treatment at 1000 uM after 24 hrs by NR uptake assay; assay type: functional, cell-based; conditions: dose 1-10 µM, time 24.5 hrs
Summary of the method: (§4)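 Differentiated SH-SY5Y cells were pretreated with compounds at 1 or 10 μM for 30 min, then exposed to iron(III) at 1000 or 1500 μM for 24 h. Viability was read by neutral red uptake. Mean ± SD of three independent experiments, two-way ANOVA.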

SH-SY5Y [14] = assay: Protection against iron(III)-induced damage in human SH-SY5Y cells assessed as increase in lysosomal activity at 1 to 10 uM pretreated for 30 mins followed by iron(III) treatment at 1500 uM after 24 hrs by NR uptake assay; assay type: functional, cell-based; conditions: dose 1-10 µM, time 24.5 hrs; summary of the method: as §4
[15] = target: T1, Amine oxidase [flavin-containing] B; assay: Inhibition of recombinant human MAO-B expressed in baculovirus infected BTI-TN- 5B1-4 insect cells at 10 uM using kynuramine as substrate preincubated for 10 mins in presence of substrate followed by enzyme addition and measured every minute for 30 mins by spectrophotometry analysis relative to control; conditions: BTI-TN-5B1-4, human, 0.5 h, time 40 min; summary of the method: as §1
[16] = target: T3, Amine oxidase [flavin-containing] A (Homo sapiens, UniProt P21397); assay: Inhibition of recombinant human MAO-A expressed in baculovirus infected BTI-TN- 5B1-4 insect cells using kynuramine as substrate preincubated for 10 mins in presence of substrate followed by enzyme addition and measured every minute for 30 mins by spectrophotometry analysis; summary of the method: as §1
T3 sequence (P21397 whole entry): T2 sequence (P21397 whole entry)

COc1ccc(NC(=O)C2=Cc3ccccc3OC2)cc1OC
IC50 [1]: 2.87 µM | inhibition at 0.5 h, 10 µM (MAO-A): 20.2% | Ratio IC50 (Homo sapiens): > 3.48

C[C@H](NCc1ccc(OCc2cccc(F)c2)cc1)C(N)=O [SAFINAMIDE]
inhibition at 0.5 h, 10 µM (MAO-A): 30.5% | TDI [2]: Active

O=C(Nc1ccc(Cl)c(Cl)c1)c1cc2ccccc2oc1=O
solubility [3]: Insoluble

Cc1ccc(NC(=O)c2coc3ccccc3c2=O)cc1C
Activity (SH-SY5Y [4]): < 85% | Activity (SH-SY5Y [5]): Non-Toxic | Activity (Caco-2): Non-Toxic | Activity (HUVEC [6]): < 10% | Activity (HEK293 [7]): < 10% | Activity (MCF7 [8]): < 10% | IC50 (HUVEC [9]; huvec): Not Active | IC50 (HEK293 [10]): Not Active | IC50 (MCF7 [11]): Not Active | inhibition at 2 h, 10 µM (hERG): < 10% | Activity [12]: Not Active | Activity (SH-SY5Y [13]): inactive | Activity (SH-SY5Y [14]): inactive

Cn1c(=O)c(C(=O)Nc2cccc(Cl)c2)cc2ccccc21
solubility [3]: Insoluble

Cc1ccc(NC(=O)C2COc3ccccc3C2)cc1C (centres undefined)
IC50 [1]: 1.78 µM | inhibition at 0.5 h, 10 µM (MAO-A): 19.6% | Ratio IC50 (Homo sapiens): > 5.62

O=C(Nc1cccc(Cl)c1)c1cc2ccccc2[nH]c1=O
inhibition at 0.5 h, 10 µM (MAO-A): 2.65% | inhibition at 10 µM [15]: 8.9%

Cc1ccc(NC(=O)c2csc3ccccc3c2=O)cc1C
IC50 [1]: 0.00335 µM | inhibition at 0.5 h, 10 µM (MAO-A): 0.2% | Ratio IC50 (Homo sapiens): > 2990 | Activity (SH-SY5Y [5]): Non-Toxic | Activity (Caco-2): Non-Toxic

Cc1ccc(NC(=O)C2=Cc3ccccc3OC2)cc1C
IC50 [16]: 13.7 µM | IC50 [1]: 0.0457 µM | Ratio IC50 (Homo sapiens): 300 | Activity (SH-SY5Y [5]): Non-Toxic | Activity (Caco-2): Non-Toxic

Cc1ccc(NC(=O)c2cc3ccccc3[nH]c2=O)cc1C
inhibition at 0.5 h, 10 µM (MAO-A): 1.32% | inhibition at 10 µM [15]: 8.1%

Cc1ccc(NC(=O)c2cc3ccccc3oc2=O)cc1C
inhibition at 0.5 h, 10 µM (MAO-A): 26.8% | Activity (SH-SY5Y [4]): < 85% | Activity (SH-SY5Y [5]): Non-Toxic | Activity (Caco-2): Non-Toxic

O=C(Nc1ccc(Cl)c(Cl)c1)C1=Cc2ccccc2OC1
IC50 [16]: 4.13 µM | IC50 [1]: 0.00316 µM | Ratio IC50 (Homo sapiens): 1300 | Activity (SH-SY5Y [5]): Non-Toxic | Activity (Caco-2): Non-Toxic | Activity (HUVEC [6]): 64.4% | Activity (HEK293 [7]): < 10% | Activity (MCF7 [8]): < 10% | IC50 (HUVEC [9]; Homo sapiens, HUVEC, read-out: IC50): 8.4 µM | IC50 (HEK293 [10]): Not Active | IC50 (MCF7 [11]): Not Active | inhibition at 2 h, 10 µM (hERG): < 10% | Activity [12]: Not Active | Activity (SH-SY5Y [13]): inactive | Activity (SH-SY5Y [14]): inactive

O=C(Nc1ccc(Cl)c(Cl)c1)c1cc2ccccc2[nH]c1=O
solubility [3]: Insoluble

Cc1ccc(NC(=O)c2cc3ccccc3n(C)c2=O)cc1C
inhibition at 0.5 h, 10 µM (MAO-A): 7.65% | inhibition at 10 µM [15]: 21%

COc1ccc(NC(=O)C2COc3ccccc3C2)cc1OC (centres undefined)
inhibition at 0.5 h, 10 µM (MAO-A): 11.8% | inhibition at 10 µM [15]: 14%

O=C(Nc1ccc(Cl)c(Cl)c1)C1COc2ccccc2C1 (centres undefined)
IC50 [1]: 0.0788 µM | inhibition at 0.5 h, 10 µM (MAO-A): 16.4% | Ratio IC50 (Homo sapiens): > 127 | Activity (SH-SY5Y [5]): Non-Toxic | Activity (Caco-2): Non-Toxic

O=C(Nc1cccc(Cl)c1)C1COc2ccccc2C1 (centres undefined)
IC50 [1]: 0.957 µM | inhibition at 0.5 h, 10 µM (MAO-A): 10.9% | Ratio IC50 (Homo sapiens): > 10.4

Cn1c(=O)c(C(=O)Nc2ccc(Cl)c(Cl)c2)cc2ccccc21
solubility [3]: Insoluble

O=C(Nc1cccc(Cl)c1)c1coc2ccccc2c1=O
Activity (SH-SY5Y [4]): < 85% | Activity (SH-SY5Y [5]): Non-Toxic | Activity (Caco-2): Non-Toxic | Activity (HUVEC [6]): < 10% | Activity (HEK293 [7]): < 10% | Activity (MCF7 [8]): < 10% | IC50 (HUVEC [9]; huvec): Not Active | IC50 (HEK293 [10]): Not Active | IC50 (MCF7 [11]): Not Active | inhibition at 2 h, 10 µM (hERG): < 10% | Activity [12]: Not Active | Activity (SH-SY5Y [13]): inactive | Activity (SH-SY5Y [14]): inactive

COc1ccc(NC(=O)c2cc3ccccc3oc2=O)cc1OC
solubility [3]: Insoluble
